{"data": "Published values pooled from the literature", "cell line": "HepG2", "observed": "cell growth or viability", "note": "Protocols differ between the studies behind these lines."}
{"Structure (SMILES)": "COc1ccc(-c2cc(-c3ccc(Br)cc3)c3c(=O)n(C)c(=O)n(C)c3n2)cc1", "method": "MTT", "time": "48 h", "measurement": "IC50", "result": "8.49 µM"}
{"Structure (SMILES)": "CN(C)c1cc(NC(=O)CCc2ccccc2)c(O)c2c1C[C@H]1C[C@H]3[C@H](N(C)C)C(O)=C(C(N)=O)C(=O)[C@@]3(O)C(O)=C1C2=O", "method": "ATP luminescence", "time": "72 h", "measurement": "IC50", "result": "165 µg/mL"}
{"Structure (SMILES)": "CCOC(=O)c1nn(-c2cccc(Cl)c2)/c(=N/N=C(\\C)c2ccc(NC(=O)c3ccc(Cl)cc3)cc2)s1", "method": "MTT", "concentration": "78 nM", "measurement": "viability", "result": "73.1%"}
{"Structure (SMILES)": "CC(=NNC(=O)c1ccccc1O)c1ccc(Nc2nnc(-c3ccc(Cl)cc3)c3ccccc23)cc1", "method": "MTT", "concentration": "2.5 µM", "measurement": "cell death", "result": "62.1%"}
{"Structure (SMILES)": "COc1ccc(-c2cc(-c3ccc(Br)cc3)c3c(=O)[nH]c(=O)[nH]c3n2)cc1", "method": "MTT", "time": "48 h", "measurement": "IC50", "result": "11.2 µM"}
{"Structure (SMILES)": "CCOC(=O)c1nn(-c2cccc(Cl)c2)/c(=N/N=C(\\C)c2ccc(NC(=O)c3ccccc3)cc2)s1", "method": "MTT", "concentration": "5 µM", "measurement": "viability", "result": "3%"}
{"Structure (SMILES)": "COc1ccc(-c2cc(-c3cccc(Br)c3)c3c(=O)[nH]c(=O)[nH]c3n2)cc1", "method": "MTT", "time": "48 h", "measurement": "IC50", "result": "16.2 µM"}
{"Structure (SMILES)": "O=C(C=Cc1ccccc1)Nc1ccc(Oc2nnc(-c3ccc(Cl)cc3)c3ccccc23)cc1", "method": "MTT", "concentration": "1.25 µM", "time": "24 h", "measurement": "viability", "result": "37.4%"}
{"Structure (SMILES)": "CC(=O)Nc1ccc(/C(C)=N/N=c2\\sc(C(C)=O)nn2-c2ccc(C)cc2)cc1", "method": "MTT", "concentration": "10 µM", "measurement": "viability", "result": "48.8%"}
{"Structure (SMILES)": "O=C(Nc1ccc(Oc2nnc(-c3ccc(Cl)cc3)c3ccccc23)cc1)c1cccc([N+](=O)[O-])c1", "method": "MTT", "concentration": "5 µM", "time": "24 h", "measurement": "viability", "result": "5.16%"}
{"Structure (SMILES)": "C=CC(=O)NC1CCN(c2ncc3ncnc(Nc4ccc(Oc5ccc6c(c5)ncn6C)c(C)c4)c3n2)CC1", "measurement": "EC50", "result": "0.335 µM"}
{"Structure (SMILES)": "COc1ccc(-c2cc(-c3ccc(Cl)cc3)c3c(=O)n(C)c(=O)n(C)c3n2)cc1", "method": "MTT", "time": "48 h", "measurement": "IC50", "result": "17.3 µM"}
{"Structure (SMILES)": "CC(=NNC(=O)c1ccncc1)c1ccc(Nc2nnc(-c3ccc(Cl)cc3)c3ccccc23)cc1", "method": "MTT", "concentration": "78 nM", "measurement": "cell death", "result": "3.16%"}
{"Structure (SMILES)": "CC(=NNC(=O)COc1ccc2c(C)c(Cc3ccccc3)c(=O)oc2c1C)c1ccc(Br)cc1", "method": "MTT", "concentration": "6.3 µg/mL", "measurement": "viability", "result": "50.6%"}
{"Structure (SMILES)": "COc1ccc(-c2cc(-c3ccc(C)cc3)nc3[nH]c(=O)[nH]c(=O)c23)cc1OC", "method": "MTT", "time": "48 h", "measurement": "IC50", "result": "34.7 µM"}
{"Structure (SMILES)": "O=C(Nc1ccccc1)Nc1ccc(Oc2nnc(-c3ccc(Cl)cc3)c3ccccc23)cc1", "method": "MTT", "concentration": "0.312 µM", "time": "24 h", "measurement": "viability", "result": "7.03%"}
{"Structure (SMILES)": "CC(=O)c1nn(-c2ccccc2Cl)/c(=N/N=C(\\C)c2ccc(NC(=O)c3ccccc3)cc2)s1", "method": "MTT", "concentration": "1.25 µM", "measurement": "viability", "result": "5.77%"}
{"Structure (SMILES)": "CC(=NNC(=S)Nc1ccccc1)c1ccc(Nc2nnc(-c3ccc(Cl)cc3)c3ccccc23)cc1", "method": "MTT", "concentration": "1.25 µM", "measurement": "cell death", "result": "50%"}
{"Structure (SMILES)": "CC(=O)c1nn(-c2ccc(C)cc2)/c(=N/N=C(\\C)c2ccc(NC(=O)c3ccccc3)cc2)s1", "method": "MTT", "concentration": "5 µM", "measurement": "viability", "result": "6.81%"}
